Measurements reported in ChEMBL document CHEMBL3286371, “wALADin benzimidazoles differentially modulate the function of porphobilinogen synthase orthologs” (J Med Chem, 2014).
Activity calls are given as the source filed them. The rule behind the calls is not given here.

What was measured:
[1] = target: Delta-aminolevulinic acid dehydratase (Pseudomonas aeruginosa (strain ATCC 15692 / PAO1 / 1C / PRS 101 / LMG12228)) (UniProt Q59643); experiment: Stimulation of Pseudomonas aeruginosa PAO1 recombinant PBGS using 5 mM 5-ALA as substrate assessed as increase in Vmax at 50 to 200 uM at pH 8 by Michaelis-Menten plot analysis in presence of MgCl2
Outline: (§1)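 Mg2+ or substrate response curves recorded with and without wALADin1; VMAX, KM and Mg2+ affinity derived from the fits.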

[2] = target: Delta-aminolevulinic acid dehydratase (Pseudomonas aeruginosa (strain ATCC 15692 / PAO1 / 1C / PRS 101 / LMG12228)) (UniProt Q59643); experiment: Stimulation of Pseudomonas aeruginosa PAO1 recombinant PBGS assessed as stabilization of dimeric form at 8 to 2000 uM by nondenaturing PAGE analysis in presence of Mg2+ and K+ and 5-ALA
[3] = target: Delta-aminolevulinic acid dehydratase (Pseudomonas aeruginosa (strain ATCC 15692 / PAO1 / 1C / PRS 101 / LMG12228)) (UniProt Q59643); experiment: Stimulation of Pseudomonas aeruginosa PAO1 recombinant PBGS assessed as stabilization of dimeric form at 8 to 2000 uM by nondenaturing PAGE analysis in presence of Mg2+ and K+
Outline: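 PaPBGS (3 μg) preincubated 20 min at 37 °C in assay buffer with 1 mM Mg2+, 100 mM K+ and wALADin1, no 5-ALA. Run on 7.5% nondenaturing PAGE at 4 °C for 15–20 h. Coomassie for oligomer state; in-gel activity with 500 μM 5-ALA stained with Ehrlich's reagent.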

[4] = target: Delta-aminolevulinic acid dehydratase (Pseudomonas aeruginosa (strain ATCC 15692 / PAO1 / 1C / PRS 101 / LMG12228)) (UniProt Q59643); experiment: Stimulation of Pseudomonas aeruginosa PAO1 recombinant PBGS using 5 mM 5-ALA as substrate assessed as increase in Vmax at 10 to 10000 uM at pH 8 by buffer scan assay in presence of MgCl2; outline: as §1
[5] = target: T1, Delta-aminolevulinic acid dehydratase (Wolbachia sp. subsp. Brugia malayi (strain TRS)) (UniProt Q5GSR3); conditions: 25 to 2500 uM
T1 sequence (whole entry): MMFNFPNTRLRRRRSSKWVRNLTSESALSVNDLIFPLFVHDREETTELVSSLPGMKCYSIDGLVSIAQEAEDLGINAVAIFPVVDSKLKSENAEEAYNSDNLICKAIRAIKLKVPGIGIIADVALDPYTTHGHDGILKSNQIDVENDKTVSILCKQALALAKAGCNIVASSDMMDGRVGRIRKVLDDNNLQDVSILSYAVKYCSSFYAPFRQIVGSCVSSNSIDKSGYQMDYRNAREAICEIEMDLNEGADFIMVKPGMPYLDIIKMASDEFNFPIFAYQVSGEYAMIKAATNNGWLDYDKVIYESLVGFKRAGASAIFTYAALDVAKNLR

[6] = target: Delta-aminolevulinic acid dehydratase (Pseudomonas aeruginosa (strain ATCC 15692 / PAO1 / 1C / PRS 101 / LMG12228)) (UniProt Q59643); experiment: Stimulation of Pseudomonas aeruginosa PAO1 recombinant PBGS using 5 mM 5-ALA as substrate assessed as effect on Km at 50 to 200 uM at pH 8 by Michaelis-Menten plot analysis in presence of MgCl2; outline: as §1
[7] = target: Delta-aminolevulinic acid dehydratase (Pseudomonas aeruginosa (strain ATCC 15692 / PAO1 / 1C / PRS 101 / LMG12228)) (UniProt Q59643); experiment: Inhibition of Pseudomonas aeruginosa PAO1 recombinant PBGS using 0.2 mM 5-ALA as substrate at 50 to 200 uM at low pH by buffer scan assay
[8] = target: Delta-aminolevulinic acid dehydratase (Pseudomonas aeruginosa (strain ATCC 15692 / PAO1 / 1C / PRS 101 / LMG12228)) (UniProt Q59643); experiment: Competitive inhibition of Pseudomonas aeruginosa PAO1 recombinant PBGS using 0.2 mM 5-ALA as substrate assessed as increase in Km at 50 to 200 uM at pH 7.5 by Michaelis-Menten plot analysis in presence of MgCl2
Outline: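 PaPBGS under "standard inhibitory" conditions (100 mM Tris-HCl pH 7.5, 1 mM MgCl2, no KCl). 5-ALA varied for substrate-response curves at several wALADin1 levels; KM and VMAX derived from the fits. Incubation at 36 °C.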

[9] = target: T2, Delta-aminolevulinic acid dehydratase, chloroplastic (Pisum sativum) (UniProt P30124); experiment: Inhibition of Pisum sativum PBGS using 10 mM 5-ALA as substrate assessed as decrease in enzyme activity at 6.25 to 100 uM in presence of MgCl2; conditions: Lathyrus oleraceus
T2 sequence (whole entry): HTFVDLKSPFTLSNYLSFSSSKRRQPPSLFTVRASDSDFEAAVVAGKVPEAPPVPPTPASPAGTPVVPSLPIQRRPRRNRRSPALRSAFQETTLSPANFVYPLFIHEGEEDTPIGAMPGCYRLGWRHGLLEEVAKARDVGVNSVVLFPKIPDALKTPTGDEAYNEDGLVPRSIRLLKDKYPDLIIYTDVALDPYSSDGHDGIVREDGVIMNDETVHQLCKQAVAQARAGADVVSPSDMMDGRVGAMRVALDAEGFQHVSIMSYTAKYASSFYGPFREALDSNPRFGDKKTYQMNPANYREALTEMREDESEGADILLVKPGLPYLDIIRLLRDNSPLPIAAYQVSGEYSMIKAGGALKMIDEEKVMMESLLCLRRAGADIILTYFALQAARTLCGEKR

[10] = target: Delta-aminolevulinic acid dehydratase (Pseudomonas aeruginosa (strain ATCC 15692 / PAO1 / 1C / PRS 101 / LMG12228)) (UniProt Q59643); experiment: Stimulation of Pseudomonas aeruginosa PAO1 recombinant PBGS using 5 mM 5-ALA as substrate assessed as change in enzyme affinity for Mg2+ at 10 to 10000 uM at pH 8 by buffer scan assay in presence of MgCl2; outline: as §1
[11] = target: T3, Delta-aminolevulinic acid dehydratase (Escherichia coli (strain K12)) (UniProt P0ACB2); experiment: Stimulation of Escherichia coli recombinant PBGS using 5-ALA as substrate relative to control
T3 sequence (whole entry): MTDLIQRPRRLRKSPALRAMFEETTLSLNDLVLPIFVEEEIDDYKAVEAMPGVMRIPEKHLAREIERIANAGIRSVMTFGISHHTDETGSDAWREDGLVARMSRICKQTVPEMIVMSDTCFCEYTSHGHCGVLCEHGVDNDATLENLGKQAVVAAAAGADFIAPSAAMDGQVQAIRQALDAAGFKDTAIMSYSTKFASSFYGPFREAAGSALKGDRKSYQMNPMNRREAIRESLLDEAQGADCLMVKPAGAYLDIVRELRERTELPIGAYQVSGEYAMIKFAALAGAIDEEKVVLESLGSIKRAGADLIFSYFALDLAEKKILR
Outline: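 E. coli PBGS at 200 nM subunit in 100 mM BTP-HCl pH 8.1 with 1 mM MgCl2, 10 μM ZnCl2, 5 mM DTT and 0.2 mM 5-ALA, 10 min at 36 °C. Porphobilinogen detected with Ehrlich's reagent. EC50 by log(agonist) vs response variable-slope fit.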

[12] = target: T3, Delta-aminolevulinic acid dehydratase (Escherichia coli (strain K12)); experiment: Inhibition of Escherichia coli recombinant PBGS using 5-ALA as substrate at 50 to 200 uM at pH 7 to 8.5 by buffer scan assay
[13] = target: Delta-aminolevulinic acid dehydratase (Pseudomonas aeruginosa (strain ATCC 15692 / PAO1 / 1C / PRS 101 / LMG12228)) (UniProt Q59643); experiment: Stimulation of Pseudomonas aeruginosa PAO1 recombinant PBGS using 5 mM 5-ALA as substrate at 50 to 200 uM at pH 8 by buffer scan assay in presence of KCl
[14] = target: Delta-aminolevulinic acid dehydratase (Pseudomonas aeruginosa (strain ATCC 15692 / PAO1 / 1C / PRS 101 / LMG12228)) (UniProt Q59643); experiment: Stimulation of Pseudomonas aeruginosa PAO1 recombinant PBGS using 5-ALA as substrate relative to control
Outline: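 His-tagged PaPBGS at 150 nM subunit in 100 mM Tris-HCl pH 8.0 with 1 mM MgCl2, 100 mM KCl and 0.2 mM 5-ALA, 10 min at 36 °C, with turnover at most 30%. Porphobilinogen read with Ehrlich's reagent. Activity normalized to 6.7% DMSO control as 100%. EC50 from variable-slope agonist fit.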

Sequence of Delta-aminolevulinic acid dehydratase (Pseudomonas aeruginosa (strain ATCC 15692 / PAO1 / 1C / PRS 101 / LMG12228)) (Q59643 whole entry): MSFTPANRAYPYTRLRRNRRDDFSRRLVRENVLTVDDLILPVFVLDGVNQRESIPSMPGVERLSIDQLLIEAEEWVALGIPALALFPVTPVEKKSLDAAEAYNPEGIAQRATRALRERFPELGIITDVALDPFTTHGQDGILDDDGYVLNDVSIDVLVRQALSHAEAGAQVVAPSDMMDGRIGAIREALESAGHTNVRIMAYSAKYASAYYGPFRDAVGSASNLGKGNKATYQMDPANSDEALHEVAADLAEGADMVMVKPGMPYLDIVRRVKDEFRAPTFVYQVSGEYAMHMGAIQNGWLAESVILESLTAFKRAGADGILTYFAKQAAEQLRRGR

O=C(O)c1ccc2c(c1)nc(CCNC(=O)c1cccs1)n2Cc1cccc(C(F)(F)F)c1
Activity [1]: Active | Activity [2]: inactive | Activity [3]: inactive | Activity [4]: Active | inhibition [5]: Active | Activity [6]: inactive | inhibition [7]: Active | inhibition [8]: Active | inhibition [9]: Active | Activity [10]: Active | Smax [11]: 120% | inhibition [12]: Active | Activity [13]: Active | Smax [14]: 123%
